Screening data: PubChem, Broad Institute
ERAP1 inh: ERAP1 (human) enzyme inhibition; Q9NZ08; recombinant ERAP1, Leu-AMC fluorescence, 60 min; inhibition, % at 10.7 µM; 0.15% of 340,000 active; AID 652197;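 active = mean replicate inhibition of at least 30%, or all replicates individually reaching that 30% level; inactive = mean below 30% and not every replicate reaching it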;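 also: 0% = neutral control wells and 100% = L-leucinethiol positive control wells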
CFTR F508del cor: correctors of CFTR F508del function in bronchial epithelial cells. CFBE cells, YFP halide quenching; stimulated with forskolin plus potentiator P3; % fluorescence drop versus neutral controls. activity (quench increase), % at 7.58 µM. 0.36% of 350,000 active;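 active = mean added fluorescence quench of at least 8% versus neutral control, with both replicates also reaching 8%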;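 also: cells transiently co-express mutant CFTR-F508del with the halide-sensitive YFP; corrector assay measuring rescue of mutant channel to the surface after 24 h compound exposure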
E-selectin induc: induces E-selectin expression in human endothelial cells | HUVEC E-selectin immunofluorescence imaging; normalized: neutral wells 0, TNF-alpha wells 100 | activation, % at 7.58 µM | 0.37% of 260,000 active | AID 686992;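 active = mean E-selectin-positive cell signal at least 10% of the positive control, reached in at least 60% of replicates, without over 20% cell loss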
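Test system: HUVEC | Signal: Immunofluorescence imaging | Read-out: Percent E-selectin-positive cells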
FGF22 binding: binders of recombinant human FGF22 by thermal shift | Q9HCT0 | SYPRO orange fluorescence; percent of sucrose octasulfate shift, DMSO zero | activity (Tm shift, normalised), % at 9.99 µM | 1.5% of 340,000 active;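 active = mean Tm shift, scaled 0 neutral to 100 positive control, at about 1.3% or above, every replicate too, limit read from the data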
Target sequence (Q9HCT0 whole entry, looked up): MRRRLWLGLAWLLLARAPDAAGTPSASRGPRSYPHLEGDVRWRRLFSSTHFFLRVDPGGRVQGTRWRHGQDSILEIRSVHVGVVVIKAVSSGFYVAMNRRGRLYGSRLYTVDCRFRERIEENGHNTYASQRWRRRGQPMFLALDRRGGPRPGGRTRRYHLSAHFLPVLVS
DENV2 CPE: DENV2-induced cell death inhibition. CPE inhibition, % at 9.99 µM. 1.7% of 350,000 active. DENV2-infected cells, cytopathic effect rescue, plate reader; in the data active = CPE inhibition above about 20%, passing the limit was not always enough; tested in BHK-21 cells;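 also: 0% = median of neutral control wells and 100% = median of positive control wells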
Active calls of the source: *; u = inconclusive; x = no result given. An excerpt weighted towards active compounds, which were near 3.7% of everything screened.

SMILES	ERAP1 inh	CFTR F508del cor	E-selectin induc	FGF22 binding	DENV2 CPE
C[C@@H]1CN([C@@H](C)CO)C(=O)Cc2cc(NC(=O)Cc3ccccc3)ccc2O[C@@H]1CN(C)C(=O)Nc1cccc2ccccc12	0	-1	-12	0	5
COc1ccc(NC(=O)Nc2cccc3c2O[C@H](CN(C)S(=O)(=O)c2cn(C)cn2)[C@H](C)CN([C@H](C)CO)C3=O)cc1	-1	3	x	0	10
CCN(Cc1ccncc1)C(=O)c1ccco1	2	-1	0	0	25*
CN1CCCN(C(=O)/C=C/c2ccc(Cl)cc2Cl)CC1	5	-2	x	44*	-19
CCCCCCCCCCCCCCCC[N+](C)(C)CC	77*	0	2	-1	-7
NC(=O)CSc1nccn1Cc1ccccc1	-4	0	0	43*	9
CCC(=O)N1CCCCN2[C@H](C1)[C@H](c1ccc(-c3cccnc3)cc1)[C@@H]2CO	4	-2	0	1	38*
N#C[C@@H]1[C@@H](c2ccccc2C2=CCCC2)[C@@H](CO)N1C(=O)NC1CCCCC1	1	1	0	x	-19
COc1cc(OC)cc(C(=O)N[C@@H](CCSC)c2nc3ccccc3[nH]2)c1	-1	1	5	43*	-1
COc1ccc(NC(=O)N(C)C[C@@H]2OCCCC[C@@H](C)Oc3ccc(NS(=O)(=O)c4c(C)noc4C)cc3C(=O)N([C@@H](C)CO)C[C@H]2C)cc1	x	2	0	0	-11
CO[C@H]1CN(C)C(=O)c2cc(NC(=O)Nc3ccccc3Cl)ccc2OC[C@@H](C)NC[C@H]1C	1	1	0	0	20*
O=C(N[C@H](C(=O)N1CCC[C@H]1C(=O)NC1CCCC1)c1ccccc1)c1ccccc1	2	-1	u	0	-2
Cc1cc(C)nc(NC(N)=NC(C)c2ccccc2)n1 (stereo unspecified)	0	1	185*	0	13
CCC(C)Sc1nc2c(cnn2-c2ccc(C)c(C)c2)c(=O)[nH]1 (stereo unspecified)	4	0	-1	0	-3
CCOc1cc(/C=C/c2cccc[n+]2C)ccc1OCC(=O)Nc1ccc(C)cc1	73*	-1	x	0	17
C=CCN1C(=O)/C(=C2/Sc3ccc(OC)cc3N2C)SC1=NCc1ccccc1	0	-5	1	1	0
CS(=O)(=O)N1[C@@H]2c3ccc(-c4ccc(F)cc4)c(=O)n3C[C@H]1[C@H](CO)[C@H]2C(=O)N1CCOCC1	x	x	0	0	115*
O=C(CCN1CCCCC1)NCC[C@@H]1CC[C@H](NC(=O)Cc2cccnc2)[C@@H](CO)O1	x	-3	0	0	-6
COCCNC(=O)[C@@H]1[C@@H](CO)[C@@H]2Cn3c(ccc(-c4ccc(F)cc4)c3=O)[C@H]1N2C	0	-1	0	0	0
CN(C)CC#Cc1ccc([C@H]2[C@H](CO)N3C(=O)CN(C(=O)Cc4ccccc4)C[C@@H]23)cc1	1	-1	0	x	18
C=CCNC(=O)COC(=O)c1ccc(Sc2nncn2C)c([N+](=O)[O-])c1	-4	0	x	44*	x
C[C@H]1CN([C@@H](C)CO)C(=O)c2cc(NC(=O)Nc3ccccc3)ccc2O[C@H]1CN(C)Cc1ccc(Cl)c(Cl)c1	x	-1	1	x	x
C[C@H](CO)N1C[C@H](C)[C@@H](CN(C)C(=O)Nc2cccc3ccccc23)OCCCC[C@H](C)Oc2ccc(NS(=O)(=O)c3ccc(Cl)cc3)cc2C1=O	1	-1	x	0	-2
Cc1ccc(-c2nn(Cc3ccccc3)cc2C(=O)NCC2CCCO2)cc1 (stereo unspecified)	1	2	x	0	5
N#Cc1c(Nc2ccc(F)cc2)sc(C(=O)c2ccccc2)c1N	-1	1	1	43*	-6
C[C@@H]1CN([C@@H](C)CO)S(=O)(=O)c2ccc(-c3ccncc3)cc2O[C@@H]1CN(C)Cc1ccc(Oc2ccccc2)cc1	2	6	0	0	-33
COc1cccc(C(O)c2nc(-c3cc(F)cc(F)c3)cs2)c1 (stereo unspecified)	8	3	0	0	30*
Cc1ccc(S(=O)(=O)NCC[C@H]2CC[C@@H](NC(=O)c3cnccn3)[C@H](CO)O2)cc1	8	0	-2	0	-1
